{"source": "ChEMBL document CHEMBL1125728", "about": "“Dopamine autoreceptor agonists as potential antipsychotics. 2. (Aminoalkoxy)-4H-1-benzopyran-4-ones” (J Med Chem, 1991)", "key": {"[1]": {"target": "T1, Adrenergic receptor alpha-2 (Rattus norvegicus, UniProt P22086+P19328+P22909)", "T1 sequence (P22086 whole entry)": "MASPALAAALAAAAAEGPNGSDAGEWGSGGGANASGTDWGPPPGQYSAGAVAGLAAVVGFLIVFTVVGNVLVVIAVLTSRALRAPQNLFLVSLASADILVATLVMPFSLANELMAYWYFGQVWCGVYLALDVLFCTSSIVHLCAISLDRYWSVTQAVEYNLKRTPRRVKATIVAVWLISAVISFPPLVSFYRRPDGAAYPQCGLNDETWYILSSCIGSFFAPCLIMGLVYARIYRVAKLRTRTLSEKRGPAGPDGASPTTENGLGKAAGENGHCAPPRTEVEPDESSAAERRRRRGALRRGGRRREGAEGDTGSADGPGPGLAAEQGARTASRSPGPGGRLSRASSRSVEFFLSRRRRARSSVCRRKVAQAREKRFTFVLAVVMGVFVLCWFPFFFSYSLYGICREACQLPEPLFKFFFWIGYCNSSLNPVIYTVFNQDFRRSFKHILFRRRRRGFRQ", "T1 sequence (P19328 whole entry)": "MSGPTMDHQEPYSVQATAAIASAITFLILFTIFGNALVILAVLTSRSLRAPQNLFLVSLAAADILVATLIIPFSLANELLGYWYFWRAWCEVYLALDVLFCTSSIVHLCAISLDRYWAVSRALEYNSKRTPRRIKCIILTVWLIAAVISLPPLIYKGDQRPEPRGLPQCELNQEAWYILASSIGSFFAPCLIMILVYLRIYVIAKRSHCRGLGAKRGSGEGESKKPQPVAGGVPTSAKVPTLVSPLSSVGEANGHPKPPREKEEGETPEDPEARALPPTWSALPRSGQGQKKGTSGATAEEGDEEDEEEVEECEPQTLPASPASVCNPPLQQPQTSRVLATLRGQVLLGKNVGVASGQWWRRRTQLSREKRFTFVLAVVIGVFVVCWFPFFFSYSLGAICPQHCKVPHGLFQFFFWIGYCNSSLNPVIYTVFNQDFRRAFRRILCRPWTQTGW", "T1 sequence (P22909 whole entry)": "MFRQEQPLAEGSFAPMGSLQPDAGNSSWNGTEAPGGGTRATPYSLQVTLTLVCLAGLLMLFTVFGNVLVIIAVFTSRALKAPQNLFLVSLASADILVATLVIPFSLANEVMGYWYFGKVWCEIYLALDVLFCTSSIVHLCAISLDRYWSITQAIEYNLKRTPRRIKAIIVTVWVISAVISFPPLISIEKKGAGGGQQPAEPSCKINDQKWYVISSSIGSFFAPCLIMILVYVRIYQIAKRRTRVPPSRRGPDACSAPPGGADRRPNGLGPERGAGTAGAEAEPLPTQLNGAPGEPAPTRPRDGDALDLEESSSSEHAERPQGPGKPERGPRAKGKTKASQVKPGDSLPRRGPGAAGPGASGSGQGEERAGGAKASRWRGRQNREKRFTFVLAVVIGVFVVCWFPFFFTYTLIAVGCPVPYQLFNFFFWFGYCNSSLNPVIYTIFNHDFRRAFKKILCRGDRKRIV", "experiment": "Compound was tested for its inhibitory effect on the binding profile in Alpha-2 adrenergic receptor using [3H]p-aminoclonidine in rat brain.", "assay_type": "tissue-based", "method_in_brief": "(§1)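 Rat brain receptor binding with the stated radioligands. IC50 obtained by nonlinear regression from four to five concentrations. [3H]flupenthixol and [3H]N-propylnorapomorphine values come from four independent determinations each, and the [3H]haloperidol value from two experiments. Remaining ligands were determined once.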"}, "Rattus norvegicus": {"tested_on": "Rattus norvegicus", "experiment": "Compound tested for its effect on reversal of 6-OHDA induced depression in rats after sc administration.", "assay_type": "functional", "method_in_brief": "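Rats lesioned at least 1 month earlier with 6-OHDA (20 μg icv) plus pargyline (50 mg/kg ip) and desipramine (25 mg/kg ip), giving about 90% brain DA depletion. Drug given sc, then locomotor activity recorded for 30 min from dosing. ED200 estimated from three or four doses, six rats per dose.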"}, "[2]": {"target": "Serotonin 2 (5-HT2) receptor (Rattus norvegicus, UniProt P30994+P08909+P14842)", "experiment": "Compound was tested for its inhibitory effect on the binding profile in 5-hydroxytryptamine 2 receptor using [3H]spiroperidol in rat brain.", "assay_type": "tissue-based", "method_in_brief": "as §1"}}, "data": [{"smiles": "O=c1ccoc2cc(OCCCN3CCN(c4ccccn4)CC3)ccc12", "values": [{"measurement": "IC50", "setting": "[1]", "result": 2600, "unit": "nM"}, {"measurement": "ED200", "setting": "Rattus norvegicus", "result": "> 5", "unit": "mg/kg"}, {"measurement": "IC50", "setting": "[2]", "result": 1000, "unit": "nM"}]}]}
